One block for each compound: values may come before it.
What was measured:
Plasma [1] = test: Anticoagulant activity in human plasma assessed as prothrombin time at 1 mg/ml; type: functional
Method in brief: (§1)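 Frozen human plasma (blood type A+) was used. Compounds were prepared at 1 mg/mL in a vehicle of 96% EtOH, 0.9% NaCl, 20% glycerol and phosphate buffer pH 7. Prothrombin time was measured by Quick method and reported in seconds and as INR, with SD from at least three measurements.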

Plasma [2] = test: Anticoagulant activity in Wistar albino rat plasma assessed as prothrombin time at 0.1 mg/kg, ip; type: functional; details: route intraperitoneal
Method in brief: (§2)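 Adult Wistar rats (2.5 months, 220–250 g), three per compound and control, were given a single i.p. dose of 0.1 or 0.5 mg/kg in ethanol solution and sacrificed 24 h later. […] Plasma prothrombin time was measured by Quick method and reported in seconds and as INR, from at least three measurements.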

Plasma [3] = test: Anticoagulant activity in Wistar albino rat plasma assessed as prothrombin time at 0.5 mg/kg, ip; type: functional; details: route intraperitoneal
Method in brief: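 Adult Wistar rats (2.5 months, 220–250 g), three per compound and control, were given a single i.p. dose of 0.1 or 0.5 mg/kg in ethanol solution and sacrificed 24 h later. Plasma prothrombin time was measured by Quick method and reported in seconds and as INR, from at least three measurements.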

Plasma [4] = test: Anticoagulant activity in Wistar albino rat plasma assessed as fibrin time; type: functional
Method in brief: (§3)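 Adult albino Wistar rats (2.5 months old, 220–250 g), three per compound and control. […] Fibrin time and fibrinogen were determined on plasma. Fibrinogen was quantified by biuret method at 540 nm. At least three measurements, reported with standard deviation.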

Plasma [5] = test: Anticoagulant activity in Wistar albino rat plasma assessed as prothrombin time at 0.5 mg/kg/day, ip administered for 5 days measured after second dose; type: functional; details: route intraperitoneal
Method in brief: (§4)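 Wistar rats, three per group, were dosed i.p. at 0.5 mg/kg per day over five days in ethanol solution and sacrificed on day six. Plasma prothrombin time was measured by Quick method after the second 0.5 mg/kg administration, reported in seconds and INR. Where animals were dosed more than once, PTs were averaged.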

Rattus norvegicus [6] = test: Hepatotoxicity in Wistar albino rat assessed as change in serum bilirubin level at 0.5 mg/kg, ip measured after 24 hrs; type: toxicity, organism-based; set-up: dose 0.5 mg/kg, route intraperitoneal; details: in vivo
Rattus norvegicus [7] = test: Hepatotoxicity in Wistar albino rat assessed as change in serum AST level at 0.5 mg/kg, ip measured after 24 hrs; type: toxicity, organism-based; set-up: dose 0.5 mg/kg, route intraperitoneal; details: in vivo
Rattus norvegicus [8] = test: Hepatotoxicity in Wistar albino rat assessed as change in serum ALT level at 0.5 mg/kg, ip measured after 24 hrs; type: toxicity, organism-based; set-up: dose 0.5 mg/kg, route intraperitoneal; details: in vivo
Rattus norvegicus [9] = test: Hepatotoxicity in Wistar albino rat assessed as change in serum ALP level at 0.5 mg/kg, ip measured after 24 hrs; type: toxicity, organism-based; set-up: dose 0.5 mg/kg, route intraperitoneal; details: in vivo
Rattus norvegicus [10] = test: Hepatotoxicity in Wistar albino rat assessed as change in serum gamma-GT level at 0.5 mg/kg, ip measured after 24 hrs; type: toxicity, organism-based; set-up: dose 0.5 mg/kg, route intraperitoneal; details: in vivo
Rattus norvegicus [11] = test: Hepatotoxicity in Wistar albino rat assessed as change in serum iron level at 0.5 mg/kg, ip measured after 24 hrs; type: toxicity, organism-based; set-up: dose 0.5 mg/kg, route intraperitoneal; details: in vivo
Rattus norvegicus [12] = test: Hepatotoxicity in Wistar albino rat assessed as change in serum protein level at 0.5 mg/kg, ip measured after 24 hrs; type: toxicity, organism-based; set-up: dose 0.5 mg/kg, route intraperitoneal; details: in vivo
Rattus norvegicus [13] = test: Hepatotoxicity in Wistar albino rat assessed as change in serum albumin level at 0.5 mg/kg, ip measured after 24 hrs; type: toxicity, organism-based; set-up: dose 0.5 mg/kg, route intraperitoneal; details: in vivo
Rattus norvegicus [14] = test: Hepatotoxicity in Wistar albino rat assessed as change in serum gamma-GT level at 0.5 mg/kg, ip administered for 5 days measured after second compound dose; type: toxicity, organism-based; set-up: dose 0.5 mg/kg, route intraperitoneal; details: in vivo, 120 h
Rattus norvegicus [15] = test: Hepatotoxicity in Wistar albino rat assessed as change in serum iron level at 0.5 mg/kg/day, ip administered for 5 days measured after second compound dose; type: toxicity, organism-based; set-up: route intraperitoneal; details: in vivo, 120 h
Plasma [16] = test: Anticoagulant activity in Wistar albino rat plasma assessed as prothrombin time at 0.5 mg/kg, ip relative to untreated control; type: functional; details: route intraperitoneal
Method in brief: (§5)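 Rats (Wistar, 220–250 g, n=3 per group) were dosed i.p. with 0.5 mg/kg compound in ethanol solution. Prothrombin time was measured in plasma by Quick method and expressed as fold of the matching control value. […] Groups were compared by one-way ANOVA with Dunnett T3 or Bonferroni post-hoc tests.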

Plasma [17] = test: Anticoagulant activity in Wistar albino rat plasma assessed as prothrombin time at 0.5 mg/kg, ip relative to warfarin; type: functional; details: route intraperitoneal; method in brief: as §5
Plasma [18] = test: Anticoagulant activity in human plasma assessed as international normalized ratio at 1 mg/ml; type: functional; method in brief: as §1
Plasma [19] = test: Anticoagulant activity in Wistar albino rat plasma assessed as international normalized ratio at 0.1 mg/kg, ip; type: functional; details: route intraperitoneal; method in brief: as §2
Plasma [20] = test: Anticoagulant activity in Wistar albino rat plasma assessed as international normalized ratio at 0.5 mg/kg, ip; type: functional; details: route intraperitoneal; method in brief: as §2
Plasma [21] = test: Anticoagulant activity in Wistar albino rat plasma assessed as international normalized ratio at 0.5 mg/kg/day, ip administered for 5 days measured after second dose; type: functional; details: route intraperitoneal; method in brief: as §4
Rattus norvegicus [22] = test: Hepatotoxicity in Wistar albino rat assessed as change in serum AST level at 0.5 mg/kg, ip measured after 24 hrs relative to untreated control; type: toxicity, organism-based; set-up: dose 0.5 mg/kg, route intraperitoneal; details: in vivo
Method in brief: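 Serum AST was measured 24 h after a single 0.5 mg/kg i.p. dose (ethanol solution) in Wistar rats, three per group, by IFCC UV kinetic method at 340 nm. Activity was expressed as fold of the negative (96% ethanol) control, and compared by one-way ANOVA with post-hoc tests.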

Plasma [23] = test: Anticoagulant activity in Wistar albino rat plasma assessed as fibrinogen level at 0.5 mg/kg/day, ip administered for 5 days; type: functional; details: route intraperitoneal
Method in brief: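 Wistar rats (220–250 g), three per group, got one i.p. dose of 0.5 mg/kg per day for five days and were sacrificed on day six. […] Plasma fibrinogen was measured by biuret method at 540 nm.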

[24] = target: VKORC1 (Rattus norvegicus); test: Inhibition of VKORC1
Rattus norvegicus [25] = test: Anticoagulant activity in Wistar rats in vivo assessed as prothrombin time
Rattus norvegicus [26] = test: Drug metabolism in Wistar albino rat assessed as 7-hydroxycoumarin level in urine at 1 mg/kg, ip measured after 72 hrs by GC/MS analysis; details: in vivo
Rattus norvegicus [27] = test: Drug metabolism in Wistar albino rat assessed as coumarin-7-glucuronide level in urine at 1 mg/kg, ip measured after 72 hrs by GC/MS analysis; details: in vivo
Rattus norvegicus [28] = test: Hepatotoxicity in Wistar albino rat assessed as change in serum AST level at 0.5 mg/kg/day, ip administered for 5 days measured after second compound dose; details: in vivo, 120 h
Rattus norvegicus [29] = test: Hepatotoxicity in Wistar albino rat assessed as change in serum ALT level at 0.5 mg/kg/day, ip administered for 5 days measured after second compound dose; details: in vivo, 120 h
Plasma [30] = test: Anticoagulant activity in Wistar albino rat plasma assessed as fibrinogen level; type: functional; method in brief: as §3

- Ki [24]: 44.8 µM
- IC50 (Rattus norvegicus [25]): 141 µM
- Drug metabolism (Rattus norvegicus [26]): Active
- Drug metabolism (Rattus norvegicus [27]): Active
Structure (SMILES): O=c1oc2ccccc2c(O)c1-c1csc(Nc2ccc(S(=O)(=O)O)cc2)n1
- PT (Plasma [1]): 26.5 s
- PT (Plasma [2]): 10.4 s
- PT (Plasma [3]): 12.4 s
- Time (Plasma [4]): >500 s
- PT (Plasma [5]): 28.6 s
- Activity (Rattus norvegicus [6]): 1.6 µmol/L
- Activity (Rattus norvegicus [7]): 269.7 U/L
- Activity (Rattus norvegicus [8]): 58.4 U/L
- Activity (Rattus norvegicus [9]): 164 U/L
- Activity (Rattus norvegicus [10]): 2.4 U/L
- Activity (Rattus norvegicus [11]): 19.3 µmol/L
- Activity (Rattus norvegicus [12]): 64.9 g/L
- Activity (Rattus norvegicus [13]): 40.8 g/L
- Activity (Rattus norvegicus [14]): 2.2 U/L
- Activity (Rattus norvegicus [15]): 19 µmol/L
- fold change (FC) (Plasma [16]): 1.27
- fold change (FC) (Plasma [17]): 1.18
- Ratio (Plasma [18]): 2.6
- Ratio (Plasma [19]): 0.82
- Ratio (Plasma [20]): 0.84
- Ratio (Plasma [21]): 1.38
- fold change (FC) (Rattus norvegicus [22]): 1.59
- Activity (Plasma [23]): 0.9 g/L
- AST (Rattus norvegicus [28]): 207.5 U/L
- ALT (Rattus norvegicus [29]): 63 U/L

- IC50 (Rattus norvegicus [25]): 741 µM
- Drug metabolism (Rattus norvegicus [26]): Active
- Drug metabolism (Rattus norvegicus [27]): Active
Structure (SMILES): O=c1oc2ccccc2c(O)c1-c1csc(Nc2cccc([N+](=O)[O-])c2)n1
- PT (Plasma [1]): 24.4 s
- PT (Plasma [2]): 9.6 s
- PT (Plasma [3]): 14.4 s
- Activity (Plasma [30]): 0.6 g/L
- Time (Plasma [4]): >500 s
- PT (Plasma [5]): 28.1 s
- Activity (Rattus norvegicus [6]): 2.2 µmol/L
- Activity (Rattus norvegicus [7]): 294.6 U/L
- Activity (Rattus norvegicus [8]): 52.4 U/L
- Activity (Rattus norvegicus [9]): 225 U/L
- Activity (Rattus norvegicus [10]): 2.8 U/L
- Activity (Rattus norvegicus [11]): 29.7 µmol/L
- Activity (Rattus norvegicus [12]): 64.2 g/L
- Activity (Rattus norvegicus [13]): 39.7 g/L
- Activity (Rattus norvegicus [14]): 2.6 U/L
- Activity (Rattus norvegicus [15]): 17.3 µmol/L
- fold change (FC) (Plasma [16]): 1.48
- fold change (FC) (Plasma [17]): 1.18
- fold change (FC) (Rattus norvegicus [22]): 1.74
- Activity (Plasma [23]): 1.74 g/L
- AST (Rattus norvegicus [28]): 210.7 U/L
- ALT (Rattus norvegicus [29]): 65.1 U/L

- Ki [24]: 68.9 µM
- IC50 (Rattus norvegicus [25]): 141 µM
- Drug metabolism (Rattus norvegicus [26]): Active
- Drug metabolism (Rattus norvegicus [27]): Active
Structure (SMILES): CCOC(=O)C(C(=O)OCC)=C(C)c1c(O)c2ccccc2oc1=O
- PT (Plasma [1]): 23 s
- PT (Plasma [2]): 10.3 s
- PT (Plasma [3]): 10.5 s
- Activity (Plasma [30]): 5.1 g/L
- Time (Plasma [4]): 51.3 s
- PT (Plasma [5]): 30 s
- Activity (Rattus norvegicus [6]): 2 µmol/L
- Activity (Rattus norvegicus [7]): 238.3 U/L
- Activity (Rattus norvegicus [8]): 71.8 U/L
- Activity (Rattus norvegicus [9]): 513 U/L
- Activity (Rattus norvegicus [10]): 3.1 U/L
- Activity (Rattus norvegicus [11]): 28.4 µmol/L
- Activity (Rattus norvegicus [12]): 67.2 g/L
- Activity (Rattus norvegicus [13]): 35.2 g/L
- Activity (Rattus norvegicus [14]): 2.3 U/L
- Activity (Rattus norvegicus [15]): 17.7 µmol/L
- fold change (FC) (Plasma [16]): 1.08
- Activity (Plasma [17]): 86.06%
- Ratio (Plasma [18]): 1.99
- Ratio (Plasma [19]): 0.13
- Ratio (Plasma [20]): 0.13
- Ratio (Plasma [21]): 0.13
- fold change (FC) (Rattus norvegicus [22]): 1.41
- Activity (Plasma [23]): 1.6 g/L
- AST (Rattus norvegicus [28]): 209.9 U/L
- ALT (Rattus norvegicus [29]): 55.5 U/L

- IC50 (Rattus norvegicus [25]): 69.2 µM
- Drug metabolism (Rattus norvegicus [26]): Active
- Drug metabolism (Rattus norvegicus [27]): Active
Structure (SMILES): Cc1cccc(Nc2nc(-c3c(O)c4ccccc4oc3=O)cs2)c1
- PT (Plasma [1]): 25 s
- PT (Plasma [2]): 9.6 s
- PT (Plasma [3]): 9.7 s
- Activity (Plasma [30]): 2 g/L
- Time (Plasma [4]): 27.6 s
- PT (Plasma [5]): 28.1 s
- Activity (Rattus norvegicus [6]): 1.8 µmol/L
- Activity (Rattus norvegicus [7]): 284.6 U/L
- Activity (Rattus norvegicus [8]): 67.3 U/L
- Activity (Rattus norvegicus [9]): 172 U/L
- Activity (Rattus norvegicus [10]): 2.2 U/L
- Activity (Rattus norvegicus [11]): 28.4 µmol/L
- Activity (Rattus norvegicus [12]): 66.2 g/L
- Activity (Rattus norvegicus [13]): 41.9 g/L
- Activity (Rattus norvegicus [14]): 3 U/L
- Activity (Rattus norvegicus [15]): 17.3 µmol/L
- Activity (Plasma [17]): 79.51%
- fold change (FC) (Rattus norvegicus [22]): 1.68
- Activity (Plasma [23]): 1.2 g/L
- AST (Rattus norvegicus [28]): 175.5 U/L
- ALT (Rattus norvegicus [29]): 62.4 U/L
